RAM inhibit: blocks the yeast RAM network. S. cerevisiae dse1pr::URA3 reporter, 5-FOA growth OD615, 2 d; analog-sensitive cbk1-as2 kinase mutant strain. inhibition, % at 50 µM. 1.8% of 190,000 active. AID 868;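 active means inhibition above a set limit, 3 SD over mean compound inhibition, cut at about 8.4% in these data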;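 further: inhibition rescues growth on 5-FOA so higher OD means more RAM inhibition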
Yeast life ext: extends the lifespan of yeast. inhibition of the nicotinamide effect, % at 10 µM. 0.68% of 130,000 active. AID 775. S. cerevisiae growth with nicotinamide, OD615; deaD strain in restrictive glucose medium;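 active means inhibition above a set limit, placed 3 SD over the median of all compounds, cut at about 26% in these data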
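Measured by: optical density (absorbance) at 615 nm; System: modified budding yeast, DeaD strain; Medium: restrictive CSMM-D dextrose medium; Timing: 4 h preincubation then 48 h treatment at 30 °C.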
SDO1 yeast rescue: restores growth of sdo1-depleted yeast | S. cerevisiae sdo1-depleted JHY4D growth rescue, OD600 30 h; hits give high values; pdr5 snq2 efflux-pump mutant strain | z-score at 10 µM | 0.21% of 140,000 active | AID 817;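 active means z-score above 3 at both the 24 hr and the 30 hr optical density reads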
BB579 growth dn: reduces growth of yeast BB579 in restrictive medium; inhibition, % at 10 µM; S. cerevisiae BB579 growth, OD615, 48 h; 0.51% of 140,000 active; AID 804;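 active means inhibition above a set limit, 3 SD over the mean compound inhibition, cut at about 44% in these data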
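System: Saccharomyces cerevisiae DeaD strain BB579, replicative lifespan model yeast. Buffer or medium: restrictive glucose-based CSMM-D medium. Doses: one dose, 10 µM compound with 0.25% DMSO. Timing: 4 h preincubation and 48 h exposure at 30 °C. Detection: turbidity as optical density at 615 nm. Benchmarks: amphotericin B 10 µg/mL, positive.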
Numbers stand for hits; – = inactive; · = no result given. This is a sample that favours compounds with a hit; in the whole collection about 2.7% have one here.

SMILES	RAM inhibit	Yeast life ext	SDO1 yeast rescue	BB579 growth dn
O=C(CNC(=S)N(Cc1ccccc1)Cc1ccccc1F)NCc1ccccc1	–	·	·	·
CN(C)S(=O)(=O)c1cc(NC(=O)COC(=O)Cc2ccc(Cl)cc2Cl)ccc1Cl	–	–	–	–
CCOc1cc(OCC)cc(C(=O)NCCCN2CCOCC2)c1	–	·	·	·
Cc1ccc(CN(Cc2ccco2)S(=O)(=O)c2ccc(S(=O)(=O)NCC3CCCO3)cc2)cc1 (stereo not given)	9.3	–	–	–
CCOc1cc(/C=C2/C(=O)ON=C2C)ccc1OCc1ccccc1	10	·	·	·
COc1cccc(NC(=O)Nc2ccc(C(C)(C)C)cc2)c1	9.9	·	·	·
Cc1cc(NC(=O)CSc2nnc3ccccn23)no1	–	·	·	·
Cn1c(=O)c2[nH]c(CN3CCN(Cc4ccccc4)CC3)nc2n(C)c1=O	–	–	–	–
Cc1ccccc1N1CN(Cc2ccco2)CNC1=S	–	–	–	–
CCCCC(=O)N(c1ccc(C(=O)O)cc1)c1nc(-c2ccc(Cl)cc2)c(CC)s1	–	·	·	·
O=C(NCCCN1CCOCC1)c1ccc(CSc2ccc(Cl)cc2)cc1	–	·	·	·
COc1ccc(NC(=S)N2CCCC2c2ccc(OC)c(OC)c2)cc1 (stereo not given)	9.9	·	·	·
COc1ccc(-c2noc(CSc3nnc(Cc4ccccc4)n3-c3ccc(Cl)cc3)n2)cc1	10.5	–	–	–
Cn1c(N)c(C(=O)COC(=O)c2cc(C3CC3)nc3ccccc23)c(=O)n(Cc2ccccc2)c1=O	–	–	–	–
CSc1nc(N)nc(-c2cccs2)c1C#N	–	–	–	–
CCN(CC)Cc1c(O)c(Cl)cc2c3c(c(=O)oc12)CCCC3	–	–	–	–
Cc1cc(C)c(S(=O)(=O)c2ccccc2)c(OC(=O)c2ccc(Cl)cc2Cl)n1	–	51.5	–	–
COc1ccc(C(=O)OCN2C(=O)c3ccccc3C2=O)cc1	–	·	·	·
O=c1c(Cc2ccc(F)cc2)c(O)ccn1CCCN1CCOCC1	–	·	·	·
Cc1cc(=O)n(-c2ccc(C(=O)O)cc2)[nH]1	–	·	·	·
CCCCNS(=O)(=O)c1ccc2nc(SCC(=O)Nc3cccc(F)c3)[nH]c2c1	–	–	–	–
O=C(O)CSc1cccc[n+]1[O-]	–	–	–	89.8
CCCCC(=O)N(CCOC)c1nnc(-c2ccccc2C)s1	–	·	·	·
COc1nc(-c2cnccn2)sc1C	–	·	·	·
CCc1nc(SCC(=O)N2CC(=O)Nc3ccccc32)c2c(C)c(C)sc2n1	–	–	–	–
SMILES	RAM inhibit	Yeast life ext	SDO1 yeast rescue	BB579 growth dn
Cc1ccccc1-n1nnnc1SCc1csc(-c2ccccc2)n1	8.7	–	–	–
CCOc1ccc(C(=O)NC(=S)N(Cc2ccccc2)Cc2ccccc2)cc1	8.6	–	–	–
Cc1nn(-c2ccccc2)c(N2CCCC2)c1/C=N/NC(=O)c1ccccc1O	–	–	–	–
COc1cc(OC)cc(C(=O)NCc2ccc(-n3cccc3)cc2)c1	11.3	·	·	·
O=C(c1ccccc1)c1nc2ccccc2[nH]c1=O	–	76.2	–	–
O=C(CSc1ccc(Cl)cc1)NC1CCCC1	–	–	–	–
O=C(NC1CCCCC1)C(c1cccs1)N(C(=O)c1ccccn1)c1ccccc1 (stereo not given)	9.5	–	–	–
COC(=O)c1ccccc1NC(=S)NC(=O)COc1ccccc1	–	–	–	–
CCOCCCNC(=O)Cn1cnc2sc(C)c(S(=O)(=O)N3CCN(c4ncccn4)CC3)c2c1=O	–	·	·	·
Nc1ncnc2c1nc(SCCO)n2Cc1ccccc1	–	·	·	·
c1ccc(C2=Nn3c(nnc3-c3ccco3)SC2)cc1	9.3	·	·	·
COc1cc(NC(=O)COC(=O)/C=C/c2ccc(Cl)cc2Cl)cc(OC)c1	9.5	–	–	–
Cc1ccc(N/C=C/C(=O)c2sc(-c3ccccc3)nc2C)cc1	9.0	–	–	–
CC/C(=N/Nc1cccc(Cl)c1)c1cnnc(SC)n1	9.0	–	–	–
Oc1c(I)cc(Cl)c2cccnc12	–	–	–	98
O=C(CCSc1nc(-c2ccc3c(c2)OCO3)cc(C(F)(F)F)n1)NCc1ccco1	9.7	–	–	–
c1ccc(-c2ccc(C3=Nn4c(nnc4-c4cc(-c5ccccc5)n[nH]4)SC3)cc2)cc1	–	–	–	–
CCc1c(C)nc2ncnn2c1N1CCN(S(=O)(=O)c2ccc(OC)cc2)CC1	–	·	·	·
CN(CC(=O)OCC(N)=O)S(=O)(=O)c1ccc(Cl)cc1	–	·	·	·
Cc1ccc(S(=O)(=O)Nc2ccc(SC(F)F)cc2)c(C)c1	–	–	–	61
Cc1cccc(NC(=O)c2ccc(NC(C)c3ccccc3)c([N+](=O)[O-])c2)n1 (stereo not given)	–	·	·	·
N#Cc1c(C(F)(F)F)cc(-c2ccc(F)cc2)nc1SCC(=O)O	–	·	·	·
COc1cc(/C=C/C(=O)OCC(=O)Nc2ccc(S(=O)(=O)N3CCCC3)cc2)ccc1O	–	–	–	–
O=C(CN(Cc1ccccc1)C(=O)CSc1nnc(COc2ccccc2)o1)NC1CCCC1	8.6	·	–	–
CCC(C)/C(C)=N/NC(=O)CNS(=O)(=O)c1ccc([N+](=O)[O-])cc1 (stereo not given)	–	·	·	·
SMILES	RAM inhibit	Yeast life ext	SDO1 yeast rescue	BB579 growth dn
CC(C)c1ccc(S(=O)(=O)Nc2ccc(SC(F)F)cc2)cc1	–	–	–	–
Cc1ccc(S(=O)(=O)/C(C#N)=C/c2ccccc2OCc2ccccc2)cc1	8.6	–	–	–
N#CC(C#N)=C(N)CSc1cccc[n+]1[O-]	–	·	·	·
CC(C)c1ccc2occ(-c3nn[nH]n3)c(=O)c2c1	–	59.3	–	–
CS(=O)(=O)c1nc(-c2ccc(F)cc2)cc(C(F)(F)F)n1	–	·	·	·
CCCCCCCCCCn1c2c(c(=N)c3c1CCC3)CCC2	–	–	–	98.5
CCOC(=O)C1C(=O)C=C(/C=C/c2ccc(N(C)C)cc2)CC1c1ccccc1 (stereo not given)	–	–	–	–
CSC1=NSC2=NC(=O)/C(=C/c3coc4ccccc4c3=O)C(=N)N12	–	–	–	68
O=C1[C@H]2[C@H](ON3CCCC[C@H]23)C(=O)N1c1ccc(Cl)cc1	–	·	·	·
CC(=O)c1c(O)cc(C)n(Nc2nc(C)cc(C)n2)c1=O	–	32.3	–	–
Cc1cccc(N(C(=O)c2snc(C(N)=O)c2N)C(C)C(=O)NCC2CCCO2)c1 (stereo not given)	–	·	·	·
O=C1NN(c2ccccc2)C(=O)/C1=C/c1coc2ccccc2c1=O	–	26.2	–	–
CC(C)c1nnc(NC(=O)C2CCN(S(=O)(=O)c3ccc(-n4cnnn4)cc3)CC2)s1	–	·	·	·
OC(CN1CCN(c2ccccn2)CC1)Cn1c2ccc(Cl)cc2c2cc(Cl)ccc21 (stereo not given)	–	–	–	99.3
O=C(COc1ccccc1-c1ccccc1)N/N=C/c1ccccn1	10.9	·	·	·
COc1ccc(-c2cc(C(=O)N3CCN(c4ccccc4)CC3)no2)cc1OC	–	–	–	–
O=C(Nc1cccc(S(=O)(=O)NC2=NCCCCC2)c1)c1cc(-c2ccccc2Cl)nc2ccccc12	11	–	–	–
COc1ccc(CNC(=S)Nc2ccccc2-c2ccccc2)cc1	–	·	·	·
Cc1ccc(-n2ncc3c(NCc4ccc5c(c4)OCO5)ncnc32)c(C)c1	–	–	14.1	–
COn1c(SCc2ccc(C)cc2C)nc2ccccc2c1=O	9.2	–	–	–
Cc1cccc(-n2c(SCC(=O)N3CC(=O)Nc4ccccc43)nc3ccccc3c2=O)c1C	9.6	–	–	–
CC(=C1C(=O)c2ccccc2C1=O)N1CCN(C/C=C/c2ccccc2)CC1	–	57.3	–	–
Cc1cccc2cc(C#N)c(SCC(=O)NCC3CCCO3)nc12 (stereo not given)	–	·	–	–
Cc1ccc(-c2nc(SCC(=O)Nc3cc(S(=O)(=O)N4CCCCC4)ccc3Cl)n[nH]2)cc1	9.5	–	–	–

Screening results: PubChem, several laboratories
